Assays:
[1] = test system: A549; assay: Cytotoxicity against human A549 cells assessed as reduction in cell viability after 48 hrs by MTT assay; type: functional, cell-based; details: A549, 48 h
Outline: (§1)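 1 × 10^4 cells per well, pre-incubated 12 h at 37 °C under 5% CO2, then exposed to serial dilutions of compound (paclitaxel as reference) for 48 h. MTT reagent (5 mg/mL) added for a further 4 h, formazan dissolved in DMSO, absorbance read at 570 nm. Three independent experiments, each in triplicate; IC50 from sigmoid curve fitting.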

[2] = test system: MCF7; assay: Cytotoxicity against human MCF7 cells assessed as reduction in cell viability after 48 hrs by MTT assay; type: functional, cell-based; details: MCF7, 48 h; outline: as §1

## COc1cc(C(=O)OC[C@H]2O[C@@H](Oc3ccc4ccc(=O)oc4c3)[C@H](O)[C@@H](O)[C@@H]2O)cc(OC)c1O
[1]
  IC50: > 10 µM
[2]
  IC50: > 10 µM

## COc1cc(O)ccc1C(=O)C[C@H]1c2ccc(O)c(O)c2C[C@@H]1C(C)(C)O
[1]
  IC50: 2.5 µM
[2]
  IC50: 3.9 µM

## COc1cc(C(=O)OC[C@H]2O[C@@H](Oc3cc4oc(=O)ccc4cc3OC)[C@H](O)[C@@H](O)[C@@H]2O)ccc1O[C@@H]1O[C@H](CO)[C@@H](O)[C@H](O)[C@H]1O
[1]
  IC50: > 10 µM
[2]
  IC50: > 10 µM

## COc1cc2ccc(=O)oc2cc1O[C@@H]1O[C@H](COC(=O)CCc2cc(OC)c(O[C@@H]3O[C@H](CO)[C@@H](O)[C@H](O)[C@H]3O)c(OC)c2)[C@@H](O)[C@H](O)[C@H]1O
[1]
  IC50: > 10 µM
[2]
  IC50: > 10 µM

## COC(=O)C[C@@H]1c2c(-c3ccc(O)cc3OC)cc(O)c(O)c2C[C@H]1C(C)(C)O
[1]
  IC50: 6 µM
[2]
  IC50: 7.2 µM

## COc1cc2ccc(=O)oc2cc1O[C@@H]1O[C@H](COC(=O)c2cc(OC)c(O[C@@H]3O[C@H](CO)[C@@H](O)[C@H](O)[C@H]3O)c(OC)c2)[C@@H](O)[C@H](O)[C@H]1O
[1]
  IC50: > 10 µM
[2]
  IC50: > 10 µM

## COC(=O)C[C@@H]1c2c(-c3ccc(O)cc3OC)cc(O)c(O)c2C[C@@H]1C(C)(C)O
[1]
  IC50: 5.6 µM
[2]
  IC50: 6.7 µM

## COc1cc(O)ccc1C(=O)C[C@@H]1c2ccc(O)c(O)c2C[C@H]1C(C)(C)O
[1]
  IC50: 2.2 µM
[2]
  IC50: 3.3 µM
